The source made the active and inactive calls. No cut-off for these calls is given here.
Assays:
[1] = system: Aspergillus parasiticus; experiment: Fungicidal activity against Aspergillus parasiticus CECT 2681 at 0.2 mg/disk after 48 hrs by agar diffusion assay; type: functional
Outline: (§1)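 Fungi were grown 7 days at 28 °C on PDA, then suspended in 0.05% Tween 80 in sterile water to about 10^6 conidia/mL. 1 mL was mixed into 15 mL PDA. After setting, four 0.5 cm paper disks impregnated with test product were added. Controls were solvent-only disks and benomyl disks, dosed per fungus. The read-out was the no-growth inhibition zone (mm), as the mean ± SE of three independent experiments.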

[2] = system: Staphylococcus aureus; experiment: Bactericidal activity against Staphylococcus aureus CECT 86 at 0.2 mg/disk after 24 hrs by agar diffusion assay; type: functional
Outline: (§2)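 Each bacterium, kept as 24-h cultures on solid-medium slants, was reactivated in Nutrient Broth for 24 h at 28 or 37 °C depending on species. 1 mL of this suspension was plated and overlaid with 15 mL Plate Count Agar. Once the agar solidified, five paper disks loaded with test product were applied. Plates were incubated 24 h in the dark at 28 or 37 °C by species.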

[3] = system: Pectobacterium carotovorum; experiment: Bactericidal activity against Erwinia carotovora CECT 225 at 0.2 mg/disk after 24 hrs by agar diffusion assay; type: functional; outline: as §2
[4] = system: Fusarium culmorum; experiment: Fungicidal activity against Fusarium culmorum CCM 172 at 0.2 mg/disk after 48 hrs by agar diffusion assay; type: functional; outline: as §1
[5] = system: Trichoderma viride; experiment: Fungicidal activity against Trichoderma viride CECT 2423 at 0.2 mg/disk after 48 hrs by agar diffusion assay; type: functional; outline: as §1
[6] = system: Salmonella typhi; experiment: Bactericidal activity against Salmonella typhi CECT 409 at 0.2 mg/disk after 24 hrs by agar diffusion assay; type: functional, Salmonella enterica subsp. enterica serovar Typhi; conditions: for Activity: Salmonella enterica subsp. enterica serovar Typhi
Outline: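 Bacteria from 24-h slant cultures reactivated in Nutrient Broth for 24 h at 28 or 37 °C depending on strain. 1 mL of suspension was placed in a plate and overlaid with 15 mL Plate Count Agar. After solidification, five paper disks loaded with compound were applied. Plates were incubated 24 h in the dark at 28 or 37 °C depending on strain.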

[7] = system: Geotrichum candidum; experiment: Fungicidal activity against Geotrichum candidum CCM 245 at 0.2 mg/disk after 48 hrs by agar diffusion assay; type: functional; outline: as §1
[8] = system: Bacillus cereus; experiment: Bactericidal activity against Bacillus cereus CECT 148 at 0.2 mg/disk after 24 hrs by agar diffusion assay; type: functional; outline: as §2
[9] = system: Phytophthora citrophthora; experiment: Fungicidal activity against Phytophthora citrophthora CECT 2353 at 0.2 mg/disk after 48 hrs by agar diffusion assay; type: functional; outline: as §1
[10] = system: Enterococcus faecalis; experiment: Bactericidal activity against Enterococcus faecalis CECT 481 at 0.2 mg/disk after 24 hrs by agar diffusion assay; type: functional; outline: as §2
[11] = system: Escherichia coli; experiment: Bactericidal activity against Escherichia coli CECT 405 at 0.2 mg/disk after 24 hrs by agar diffusion assay; type: functional; outline: as §2
[12] = system: Escherichia coli; experiment: Bactericidal activity against Escherichia coli CECT 100 at 0.2 mg/disk after 24 hrs by agar diffusion assay; type: functional; outline: as §2
[13] = system: Trichoderma viride; experiment: Fungicidal activity against Trichoderma viride CECT 2423 at 0.4 mg/disk after 48 hrs by agar diffusion assay; type: functional, organism-based; outline: as §1
[14] = system: Aspergillus parasiticus; experiment: Fungicidal activity against Aspergillus parasiticus CECT 2681 at 0.4 mg/disk after 48 hrs by agar diffusion assay; type: functional, organism-based; outline: as §1
[15] = system: Geotrichum candidum; experiment: Fungicidal activity against Geotrichum candidum CCM 245 at 0.4 mg/disk after 48 hrs by agar diffusion assay; type: functional, organism-based; outline: as §1
[16] = system: Phytophthora citrophthora; experiment: Fungicidal activity against Phytophthora citrophthora CECT 2353 at 0.4 mg/disk after 48 hrs by agar diffusion assay; type: functional, organism-based; outline: as §1
[17] = system: Fusarium culmorum; experiment: Fungicidal activity against Fusarium culmorum CCM 172 at […] after 48 hrs by agar diffusion assay; type: functional, organism-based; conditions: 0.4 mg/disk; outline: as §1
[18] = system: Trichoderma viride; experiment: Fungicidal activity against Trichoderma viride CECT 2423 at 20 ug/disk after 48 hrs by agar diffusion assay; type: functional; conditions: CECT 2423, 48 h, read-out: IZ
Outline: (§3)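 Fungi were grown on PDA for 7 days at 28 °C and suspended in 0.05% Tween 80 to about 10^6 conidia/mL. 1 mL was mixed into 15 mL PDA. Four 0.5 cm paper disks carrying compound were placed on the set agar. Solvent-only disks served as negative control. The inhibition zone (mm) around each disk was measured. Values are the mean of three independent experiments.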

[19] = system: Phytophthora citrophthora; experiment: Fungicidal activity against Phytophthora citrophthora CECT 2353 at 30 ug/disk after 48 hrs by agar diffusion assay; type: functional; conditions: CECT 2353, 48 h, read-out: IZ; outline: as §3
[20] = system: Aspergillus parasiticus; experiment: Fungicidal activity against Aspergillus parasiticus CECT 2681 at 20 ug/disk after 48 hrs by agar diffusion assay; type: functional; conditions: CECT 2681, 48 h, read-out: IZ; outline: as §3

Row | SMILES | inhibition zone (IZ) [1] [mm] | inhibition zone (IZ) [2] [mm] | inhibition zone (IZ) [3] [mm] | inhibition zone (IZ) [4] [mm] | inhibition zone (IZ) [5] [mm] | inhibition zone (IZ) [6] [mm] | inhibition zone (IZ) [7] [mm] | inhibition zone (IZ) [8] [mm] | inhibition zone (IZ) [9] [mm] | inhibition zone (IZ) [10] [mm] | inhibition zone (IZ) [11] [mm] | inhibition zone (IZ) [12] [mm] | Activity [13] | Activity [14] | Activity [15] | Activity [16] | Activity [17] | also measured
1 | CCNC(=O)Oc1ccc2c(c1)CCN1C(=O)CCC21 (configuration not stated) | 0 | 0 | 8.83 | 0 | 0 | 7.5 | 0 | 6.5 | 9.66 | 8.5 | 6.83 | 6.33 | – | – | – | – | – | –
2 | COc1cc2c(cc1Cl)CCN1C(=O)CCC21 (configuration not stated) | 7.5 | 7.83 | 10.33 | 7.5 | 0 | – | 6.33 | 7.33 | 6.83 | 6.83 | 6.83 | 6.16 | – | – | – | – | – | –
3 | CCNC(=O)Oc1cc2c(cc1Cl)CCN1C(=O)CCC21 (configuration not stated) | – | – | – | – | – | – | – | – | – | – | – | – | inactive | inactive | inactive | inactive | inactive | Activity [2]: inactive; Activity [3]: inactive; Activity [6]: inactive; Activity [8]: inactive; Activity [10]: inactive; Activity [11]: inactive; Activity [12]: inactive
4 | O=C1CCC2c3cc(OCc4ccc(F)cc4)c(OCc4ccc(F)cc4)cc3CCN12 (configuration not stated) | – | 0 | 7 | – | – | 5.83 | – | 7.33 | – | 6.33 | 6.83 | 0 | inactive | inactive | inactive | inactive | inactive | –
5 | O=C(COc1ccc2c(c1)CCN1C(=O)CCC21)Nc1ccccc1 (configuration not stated) | – | 0 | 8 | – | – | – | – | 8.83 | – | 7.33 | 7.5 | 0 | – | – | – | – | – | Activity [1]: inactive; Activity [4]: inactive; Activity [5]: inactive; Activity [7]: inactive; Activity [9]: inactive
6 | CCCCNC(=O)n1c(NC(=O)OC)nc2ccccc21 [BENOMYL] | – | – | – | 27.66 | – | – | 0 | – | – | – | – | – | – | – | – | – | – | zone of inhibition at 20 µg/disc [18]: 29.3 mm; zone of inhibition at 30 µg/disc [19]: 44.3 mm; zone of inhibition at 20 µg/disc [20]: 29.3 mm
7 | O=C1CCC2c3cc(O)c(Cl)cc3CCN12 (configuration not stated) | – | – | – | – | – | – | – | – | – | – | – | – | inactive | inactive | inactive | inactive | inactive | Activity [2]: inactive; Activity [3]: inactive; Activity [6]: inactive; Activity [8]: inactive; Activity [10]: inactive; Activity [11]: inactive; Activity [12]: inactive
8 | O=C1CCC2c3ccc(OCc4ccccc4)cc3CCN12 (configuration not stated) | 6.83 | 0 | 7.26 | 12 | 6 | 6 | 6.16 | 8.66 | 11.33 | 6.83 | 6.33 | 0 | – | – | – | – | – | –
